Reference: ChEMBL document CHEMBL1138520, “Molecular and conformational determinants of pituitary adenylate cyclase-activating polypeptide (PACAP) for activation of the PAC1 receptor” (J Med Chem, 2009)
Calls of active or inactive are those of the source. The calls are words filed in the database; no cut-off is given here. Where a SMILES comes first, the peptide text is derived from it. [ ]: non-standard residue; d: D form. ξ: configuration not given here. ξTiq(1-COOH) = O=C(O)C1NCCc2ccccc21

How the values were obtained:
[1] = biological target: T1, Pituitary adenylate cyclase-activating polypeptide type I receptor (Homo sapiens, UniProt P41586); assay: Displacement of [125I]Ac-PACAP27 from human recombinant PAC1 receptor expressed in CHO cells by gamma- counter; assay type: cell-based
Target sequence in this assay (P41586 whole entry): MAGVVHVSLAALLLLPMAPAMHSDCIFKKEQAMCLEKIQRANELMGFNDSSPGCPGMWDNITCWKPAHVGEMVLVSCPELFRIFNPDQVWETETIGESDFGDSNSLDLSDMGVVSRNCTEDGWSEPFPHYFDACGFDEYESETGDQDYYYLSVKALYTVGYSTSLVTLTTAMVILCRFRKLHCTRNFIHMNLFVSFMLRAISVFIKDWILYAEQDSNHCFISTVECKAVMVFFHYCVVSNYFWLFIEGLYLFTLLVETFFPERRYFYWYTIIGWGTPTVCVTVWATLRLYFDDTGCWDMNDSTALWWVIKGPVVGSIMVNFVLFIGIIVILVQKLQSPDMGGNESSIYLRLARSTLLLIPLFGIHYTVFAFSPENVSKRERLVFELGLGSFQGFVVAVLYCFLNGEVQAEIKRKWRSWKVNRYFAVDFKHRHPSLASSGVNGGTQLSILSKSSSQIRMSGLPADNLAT

[2] = biological target: T1, Pituitary adenylate cyclase-activating polypeptide type I receptor; assay: Agonist activity at human recombinant PAC1 receptor expressed in CHO cells assessed as PACAP38-induced calcium mobilization at 1 uM by FLIPR assay; assay type: functional, cell-based
Target sequence in this assay (P41586 whole entry): as above

[3] = biological target: T1, Pituitary adenylate cyclase-activating polypeptide type I receptor; assay: Agonist activity at human recombinant PAC1 receptor expressed in CHO cells assessed as PACAP38-induced calcium mobilization at 1 uM by FLIPR assay relative to PACAP38; assay type: functional, cell-based
Target sequence in this assay (P41586 21-468 limits assumed): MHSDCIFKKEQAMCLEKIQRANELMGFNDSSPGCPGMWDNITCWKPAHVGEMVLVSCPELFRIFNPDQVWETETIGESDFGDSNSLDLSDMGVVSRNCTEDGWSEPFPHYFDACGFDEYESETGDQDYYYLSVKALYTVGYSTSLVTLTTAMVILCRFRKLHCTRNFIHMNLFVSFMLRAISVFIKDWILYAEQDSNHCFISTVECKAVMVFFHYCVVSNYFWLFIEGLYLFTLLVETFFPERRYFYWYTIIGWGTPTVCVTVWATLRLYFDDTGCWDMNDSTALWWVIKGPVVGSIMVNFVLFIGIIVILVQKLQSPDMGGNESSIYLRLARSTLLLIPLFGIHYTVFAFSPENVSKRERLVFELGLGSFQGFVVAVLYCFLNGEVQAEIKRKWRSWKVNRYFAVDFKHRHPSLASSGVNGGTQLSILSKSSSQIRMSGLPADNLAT

[4] = biological target: T1, Pituitary adenylate cyclase-activating polypeptide type I receptor; assay: Agonist activity at human recombinant PAC1 receptor expressed in CHO cells assessed as PACAP38-induced calcium mobilization by FLIPR assay; assay type: functional, cell-based
Summary of the method: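 CHO cells stably expressing recombinant human PAC1, plated 24 h before assay, loaded with fluo-4 AM for 60 min at 37 °C in the dark, then rinsed into HBSS for 15 min at 37 °C. EC50 and efficacy came from nonlinear regression; 4-10 independent assays in duplicate.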
Target sequence in this assay (P41586 whole entry): as the sequence (P41586 whole entry) above

[5] = biological target: T1, Pituitary adenylate cyclase-activating polypeptide type I receptor; assay: Agonist activity at human recombinant PAC1 receptor expressed in CHO cells assessed as PACAP38-induced calcium mobilization by FLIPR assay relative to PACAP38; assay type: functional, cell-based
Summary of the method: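 CHO cells stably expressing recombinant human PAC1, plated 24 h before assay, loaded with fluo-4 AM for 60 min at 37 °C in the dark, then rinsed into HBSS for 15 min at 37 °C. Peptide was added 18 s into a 150 s read (ex 480/em 525 nm), at final concentrations of 1 × 10-12 to 1 × 10^-5 M. Response was normalised to 1 × 10^-5 M PACAP38 on each plate. EC50 and efficacy came from nonlinear regression; 4-10 independent assays in duplicate.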
Target sequence in this assay (P41586 21-468 limits assumed): as the sequence (P41586 21-468 limits assumed) above

Row | Structure (SMILES) | IC50 [1] | EC50 [2] | Emax [3] | EC50 [4] | Emax [5]
1 | CC[C@H](C)[C@H](NC(=O)CNC(=O)[C@H](CC(=O)O)NC(=O)[C@H](CO)NC(=O)[C@@H](N)Cc1cnc[nH]1)C(=O)N1CCc2ccccc2C1C(=O)N[C@H](C(=O)N[C@@H](CC(=O)O)C(=O)N[C@@H](CO)C(=O)N[C@@H](Cc1ccc(O)cc1)C(=O)N[C@@H](CO)C(=O)N[C@@H](CCCNC(=N)N)C(=O)N[C@@H](Cc1ccc(O)cc1)C(=O)N[C@@H](CCCNC(=N)N)C(=O)N[C@@H](CCCCN)C(=O)N[C@@H](CCC(N)=O)C(=O)N[C@@H](CCSC)C(=O)N[C@@H](C)C(=O)N[C@H](C(=O)N[C@@H](CCCCN)C(=O)N[C@@H](CCCCN)C(=O)N[C@@H](Cc1ccc(O)cc1)C(=O)N[C@@H](CC(C)C)C(=O)N[C@@H](C)C(=O)N[C@@H](C)C(=O)N[C@H](C(=O)N[C@@H](CC(C)C)C(=O)NCC(=O)N[C@@H](CCCCN)C(=O)N[C@@H](CCCNC(=N)N)C(=O)N[C@@H](Cc1ccc(O)cc1)C(=O)N[C@@H](CCCCN)C(=O)N[C@@H](CCC(N)=O)C(=O)N[C@@H](CCCNC(=N)N)C(=O)N[C@H](C(=O)N[C@@H](CCCCN)C(=O)N[C@@H](CC(N)=O)C(=O)N[C@@H](CCCCN)C(N)=O)C(C)C)C(C)C)C(C)C)[C@@H](C)O (some centres undefined) (H-HSDGI[ξTiq(1-COOH)]TDSYSRYRKQMAVKKYLAAVLGKRYKQRVKNK-NH2) | 1550 nM | Not Active | inactive |  | 
2 | CC[C@H](C)[C@H](NC(=O)CNC(=O)[C@@H](CC(=O)O)NC(=O)[C@H](CO)NC(=O)[C@@H](N)Cc1cnc[nH]1)C(=O)N[C@@H](Cc1ccccc1)C(=O)N[C@H](C(=O)N[C@@H](CC(=O)O)C(=O)N[C@@H](CO)C(=O)N[C@@H](Cc1ccc(O)cc1)C(=O)N[C@@H](CO)C(=O)N[C@@H](CCCNC(=N)N)C(=O)N[C@@H](Cc1ccc(O)cc1)C(=O)N[C@@H](CCCNC(=N)N)C(=O)N[C@@H](CCCCN)C(=O)N[C@@H](CCC(N)=O)C(=O)N[C@@H](CCSC)C(=O)N[C@@H](C)C(=O)N[C@H](C(=O)N[C@@H](CCCCN)C(=O)N[C@@H](CCCCN)C(=O)N[C@@H](Cc1ccc(O)cc1)C(=O)N[C@@H](CC(C)C)C(=O)N[C@@H](C)C(=O)N[C@@H](C)C(=O)N[C@H](C(=O)N[C@@H](CC(C)C)C(=O)NCC(=O)N[C@@H](CCCCN)C(=O)N[C@@H](CCCNC(=N)N)C(=O)N[C@@H](Cc1ccc(O)cc1)C(=O)N[C@@H](CCCCN)C(=O)N[C@@H](CCC(N)=O)C(=O)N[C@@H](CCCNC(=N)N)C(=O)N[C@H](C(=O)N[C@@H](CCCCN)C(=O)N[C@@H](CC(N)=O)C(=O)N[C@@H](CCCCN)C(N)=O)C(C)C)C(C)C)C(C)C)[C@@H](C)O | 7.2 nM |  |  | 7.6 nM | 98.6%
3 | CC[C@H](C)[C@H](NC(=O)CNC(=O)[C@H](CC(=O)O)NC(=O)[C@H](CO)NC(=O)[C@@H](N)Cc1cnc[nH]1)C(=O)N[C@@H](Cc1ccccc1)C(=O)N(C)[C@H](C(=O)N[C@@H](CC(=O)O)C(=O)N[C@@H](CO)C(=O)N[C@@H](Cc1ccc(O)cc1)C(=O)N[C@@H](CO)C(=O)N[C@@H](CCCNC(=N)N)C(=O)N[C@@H](Cc1ccc(O)cc1)C(=O)N[C@@H](CCCNC(=N)N)C(=O)N[C@@H](CCCCN)C(=O)N[C@@H](CCC(N)=O)C(=O)N[C@@H](CCSC)C(=O)N[C@@H](C)C(=O)N[C@H](C(=O)N[C@@H](CCCCN)C(=O)N[C@@H](CCCCN)C(=O)N[C@@H](Cc1ccc(O)cc1)C(=O)N[C@@H](CC(C)C)C(=O)N[C@@H](C)C(=O)N[C@@H](C)C(=O)N[C@H](C(=O)N[C@@H](CC(C)C)C(N)=O)C(C)C)C(C)C)[C@@H](C)O | 2040 nM |  |  | 2120 nM | 35.4%
4 | CC[C@H](C)[C@H](NC(=O)CNC(=O)[C@H](CC(=O)O)NC(=O)[C@H](CO)NC(=O)[C@@H](N)Cc1cnc[nH]1)C(=O)N[C@@H](C)C(=O)N[C@H](C(=O)N[C@@H](CC(=O)O)C(=O)N[C@@H](CO)C(=O)N[C@@H](Cc1ccc(O)cc1)C(=O)N[C@@H](CO)C(=O)N[C@@H](CCCNC(=N)N)C(=O)N[C@@H](Cc1ccc(O)cc1)C(=O)N[C@@H](CCCNC(=N)N)C(=O)N[C@@H](CCCCN)C(=O)N[C@@H](CCC(N)=O)C(=O)N[C@@H](CCSC)C(=O)N[C@@H](C)C(=O)N[C@H](C(=O)N[C@@H](CCCCN)C(=O)N[C@@H](CCCCN)C(=O)N[C@@H](Cc1ccc(O)cc1)C(=O)N[C@@H](CC(C)C)C(=O)N[C@@H](C)C(=O)N[C@@H](C)C(=O)N[C@H](C(=O)N[C@@H](CC(C)C)C(N)=O)C(C)C)C(C)C)[C@@H](C)O | 1330 nM |  |  | 462 nM | 65.3%
5 | CC[C@H](C)[C@H](NC(=O)CNC(=O)[C@H](CC(=O)O)NC(=O)[C@H](CO)NC(=O)[C@@H](N)Cc1cncn1C)C(=O)N[C@@H](Cc1ccccc1)C(=O)N[C@H](C(=O)N[C@@H](CC(=O)O)C(=O)N[C@@H](CO)C(=O)N[C@@H](Cc1ccc(O)cc1)C(=O)N[C@@H](CO)C(=O)N[C@@H](CCCNC(=N)N)C(=O)N[C@@H](Cc1ccc(O)cc1)C(=O)N[C@@H](CCCNC(=N)N)C(=O)N[C@@H](CCCCN)C(=O)N[C@@H](CCC(N)=O)C(=O)N[C@@H](CCSC)C(=O)N[C@@H](C)C(=O)N[C@H](C(=O)N[C@@H](CCCCN)C(=O)N[C@@H](CCCCN)C(=O)N[C@@H](Cc1ccc(O)cc1)C(=O)N[C@@H](CC(C)C)C(=O)N[C@@H](C)C(=O)N[C@@H](C)C(=O)N[C@H](C(=O)N[C@@H](CC(C)C)C(N)=O)C(C)C)C(C)C)[C@@H](C)O | 15.6 nM |  |  | 52.5 nM | 96.9%
6 | CC[C@H](C)[C@H](NC(=O)CNC(=O)[C@H](CCC(=O)O)NC(=O)[C@H](CO)NC(=O)[C@@H](N)Cc1cnc[nH]1)C(=O)N[C@@H](Cc1ccccc1)C(=O)N[C@H](C(=O)N[C@@H](CC(=O)O)C(=O)N[C@@H](CO)C(=O)N[C@@H](Cc1ccc(O)cc1)C(=O)N[C@@H](CO)C(=O)N[C@@H](CCCNC(=N)N)C(=O)N[C@@H](Cc1ccc(O)cc1)C(=O)N[C@@H](CCCNC(=N)N)C(=O)N[C@@H](CCCCN)C(=O)N[C@@H](CCC(N)=O)C(=O)N[C@@H](CCSC)C(=O)N[C@@H](C)C(=O)N[C@H](C(=O)N[C@@H](CCCCN)C(=O)N[C@@H](CCCCN)C(=O)N[C@@H](Cc1ccc(O)cc1)C(=O)N[C@@H](CC(C)C)C(=O)N[C@@H](C)C(=O)N[C@@H](C)C(=O)N[C@H](C(=O)N[C@@H](CC(C)C)C(N)=O)C(C)C)C(C)C)[C@@H](C)O | 10.6 nM |  |  | 20.6 nM | 90.5%
7 | CC[C@H](C)[C@H](NC(=O)CNC(=O)[C@H](CC(=O)O)NC(=O)[C@H](C)NC(=O)[C@@H](N)Cc1cnc[nH]1)C(=O)N[C@@H](Cc1ccccc1)C(=O)N[C@H](C(=O)N[C@@H](CC(=O)O)C(=O)N[C@@H](CO)C(=O)N[C@@H](Cc1ccc(O)cc1)C(=O)N[C@@H](CO)C(=O)N[C@@H](CCCNC(=N)N)C(=O)N[C@@H](Cc1ccc(O)cc1)C(=O)N[C@@H](CCCNC(=N)N)C(=O)N[C@@H](CCCCN)C(=O)N[C@@H](CCC(N)=O)C(=O)N[C@@H](CCSC)C(=O)N[C@@H](C)C(=O)N[C@H](C(=O)N[C@@H](CCCCN)C(=O)N[C@@H](CCCCN)C(=O)N[C@@H](Cc1ccc(O)cc1)C(=O)N[C@@H](CC(C)C)C(=O)N[C@@H](C)C(=O)N[C@@H](C)C(=O)N[C@H](C(=O)N[C@@H](CC(C)C)C(=O)NCC(=O)N[C@@H](CCCCN)C(=O)N[C@@H](CCCNC(=N)N)C(=O)N[C@@H](Cc1ccc(O)cc1)C(=O)N[C@@H](CCCCN)C(=O)N[C@@H](CCC(N)=O)C(=O)N[C@@H](CCCNC(=N)N)C(=O)N[C@H](C(=O)N[C@@H](CCCCN)C(=O)N[C@@H](CC(N)=O)C(=O)N[C@@H](CCCCN)C(N)=O)C(C)C)C(C)C)C(C)C)[C@@H](C)O (H-HADGIFTDSYSRYRKQMAVKKYLAAVLGKRYKQRVKNK-NH2) | 7.9 nM |  |  | 5.1 nM | 105%
8 | CC[C@H](C)[C@H](NC(=O)CNC(=O)[C@H](CC(=O)O)NC(=O)[C@H](CO)N(C)C(=O)[C@@H](N)Cc1cnc[nH]1)C(=O)N[C@@H](Cc1ccccc1)C(=O)N[C@H](C(=O)N[C@@H](CC(=O)O)C(=O)N[C@@H](CO)C(=O)N[C@@H](Cc1ccc(O)cc1)C(=O)N[C@@H](CO)C(=O)N[C@@H](CCCNC(=N)N)C(=O)N[C@@H](Cc1ccc(O)cc1)C(=O)N[C@@H](CCCNC(=N)N)C(=O)N[C@@H](CCCCN)C(=O)N[C@@H](CCC(N)=O)C(=O)N[C@@H](CCSC)C(=O)N[C@@H](C)C(=O)N[C@H](C(=O)N[C@@H](CCCCN)C(=O)N[C@@H](CCCCN)C(=O)N[C@@H](Cc1ccc(O)cc1)C(=O)N[C@@H](CC(C)C)C(=O)N[C@@H](C)C(=O)N[C@@H](C)C(=O)N[C@H](C(=O)N[C@@H](CC(C)C)C(=O)NCC(=O)N[C@@H](CCCCN)C(=O)N[C@@H](CCCNC(=N)N)C(=O)N[C@@H](Cc1ccc(O)cc1)C(=O)N[C@@H](CCCCN)C(=O)N[C@@H](CCC(N)=O)C(=O)N[C@@H](CCCNC(=N)N)C(=O)N[C@H](C(=O)N[C@@H](CCCCN)C(=O)N[C@@H](CC(N)=O)C(=O)N[C@@H](CCCCN)C(N)=O)C(C)C)C(C)C)C(C)C)[C@@H](C)O | 9.1 nM |  |  | 110 nM | 87.7%
